Laboratory results: ChEMBL document CHEMBL5649170, “Sustained microglial depletion with CSF1R inhibitor impairs parenchymal plaque development in an Alzheimer's disease model” (Nat Commun, 2019)
Blank lines part the entries; values can stand above or below the molecule they belong to.

How the values were obtained:
[1] = Drug concentration in wildtype mouse plasma at 600 ppm administered as rodent chow starting from 1.5 months and measured after 5 months; type: ADME, cell-free; conditions: route po, time 3.5 months
How it was run: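 WT or 5xFAD mice were fed PLX3397 in AIN-76A chow at 600 ppm or 75 ppm from 1.5 to 5 months of age. Terminal brain and plasma drug concentrations were determined at study end.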

[2] = Volume of distribution at steady state in male rat at 1.13 mg/kg, iv administered as single dose; type: ADME, organism-based; conditions: in vivo, read-out: Vdss
Mus musculus [3] = assay: Antialzheimer activity in 5XFAD mouse assessed as ApoE immunoreactivity by measuring reduction in core ApoE in cortex at 1200 ppm administered as rodent chow starting from 1.5 months and measured after 7 months by immunolabeling based confocal microscopic analysis relative to control; type: functional; set-up: scale not given: the % may be the effect or the level left; conditions: route po, time 5.5 months, 4015 h
[4] = target: Maternal embryonic leucine zipper kinase (Homo sapiens, UniProt Q14680); assay: Inhibition of MELK (unknown origin)
[5] = target: Phosphatidylinositol 4-kinase beta (Homo sapiens, UniProt Q9UBF8); assay: Inhibition of PI4KB (unknown origin)
[6] = Effect on Rtn4r gene expression in wildtype mouse hippocampus assessed as percent change in Reads Per kilo base per Million mapped reads at 1200 ppm administered as rodent chow starting from 1.5 months and measured after 7 months by RNA-Seq analysis (reference value: 88.030 to 132.504 %); type: functional; conditions: route po, time 5.5 months, 4015 h
[7] = Half-life in female rat at 1.13 mg/kg, iv administered as single dose; type: ADME, organism-based; conditions: in vivo
[8] = target: Serine/threonine-protein kinase D2 (Homo sapiens, UniProt Q9BZL6); assay: Inhibition of PRKD2 (unknown origin)
[9] = Effect on Ctsz gene expression in 5XFAD mouse cortex at 1200 ppm administered as rodent chow starting from 1.5 months and measured after 7 months by RNA-Seq analysis (reference value: 27.650 to 42.003 RPKM); type: functional; conditions: route po, time 5.5 months, 4015 h
Mus musculus [10] = assay: Antialzheimer activity in 5XFAD mouse assessed as number of pyroglutamate-3-modified positive plaques per FOV in cortex at 1200 ppm administered as rodent chow starting from 1.5 months and measured after 7 months by Thio-S staining based confocal microscopic analysis (reference value: 14 to 34); type: functional; conditions: route po, time 5.5 months, 4015 h
[11] = target: Serine/threonine-protein kinase pim-2 (Homo sapiens, UniProt Q9P1W9); assay: Inhibition of PIM2 (unknown origin)
[12] = target: Tyrosine-protein kinase Fgr (Homo sapiens, UniProt P09769); assay: Inhibition of FGR (unknown origin)
[13] = target: Serine/threonine-protein kinase Nek2 (Homo sapiens, UniProt P51955); assay: Inhibition of NEK2 (unknown origin)
[14] = Effect on Ctsz gene expression in wild type mouse cortex at 1200 ppm administered as rodent chow starting from 1.5 months and measured after 7 months by RNA-Seq analysis (reference value: 12.903 to 16.267 RPKM); type: functional; conditions: route po, time 5.5 months, 4015 h
Ephrin type-A receptor 3 = Ephrin type-A receptor 3 (Homo sapiens, UniProt P29320); assay: Inhibition of EPHA3 (unknown origin)
[15] = target: Vascular endothelial growth factor receptor 3 (Homo sapiens, UniProt P35916); assay: Inhibition of FLT4 (unknown origin)
[16] = Clearance in dog at 1.00 mg/kg, iv administered as single dose; type: ADME, organism-based, Canis lupus familiaris; conditions: in vivo
[17] = target: Rho-associated protein kinase 2 (Homo sapiens, UniProt O75116); assay: Inhibition of ROCK2 (unknown origin)
[18] = Effect on Dync1i1 gene expression in wildtype mouse hippocampus assessed as percent change in Reads Per kilo base per Million mapped reads at 1200 ppm administered as rodent chow starting from 1.5 months and measured after 7 months by RNA-Seq analysis (reference value: 96.347 to 105.024 %); type: functional; conditions: route po, time 5.5 months, 4015 h
[19] = target: Tyrosine-protein kinase Lck (Homo sapiens, UniProt P06239); assay: Inhibition of LCK (unknown origin)
[20] = target: RAC-alpha serine/threonine-protein kinase (Homo sapiens, UniProt P31749); assay: Inhibition of AKT1 (unknown origin)
[21] = Effect on Spi1 gene expression in 5XFAD mouse cortex at 1200 ppm administered as rodent chow starting from 1.5 months and measured after 7 months by RNA-Seq analysis (reference value: 1.689 to 2.928 RPKM); type: functional; conditions: route po, time 5.5 months, 4015 h
[22] = Effect on Dusp5 gene expression in wildtype mouse hippocampus assessed as percent change in Reads Per kilo base per Million mapped reads at 1200 ppm administered as rodent chow starting from 1.5 months and measured after 7 months by RNA-Seq analysis (reference value: 75.632 to 114.605 %); type: functional; conditions: route po, time 5.5 months, 4015 h
[23] = Effect on Siglech gene expression in wild type mouse cortex at 1200 ppm administered as rodent chow starting from 1.5 months and measured after 7 months by RNA-Seq analysis (reference value: 3.777 to 4.267 RPKM); type: functional; conditions: route po, time 5.5 months, 4015 h
Mus musculus [24] = assay: Effect on APP processing pathway in wildtype mouse assessed as PEN2 protein signal intensity in cortex at 1200 ppm administered as rodent starting from 1.5 months and measured after 7 months (reference value: 47.716 to 128.950 %); type: functional; conditions: route po, time 5.5 months, 4015 h
[25] = Effect on Siglech gene expression in 5XFAD mouse cortex at 1200 ppm administered as rodent chow starting from 1.5 months and measured after 7 months by RNA-Seq analysis (reference value: 5.048 to 7.930 RPKM); type: functional; conditions: route po, time 5.5 months, 4015 h
[26] = target: Dual specificity tyrosine-phosphorylation-regulated kinase 4 (Homo sapiens, UniProt Q9NR20); assay: Inhibition of DYRK4 (unknown origin)
Dual specificity tyrosine-phosphorylation-regulated kinase 4, sequence (Q9NR20 whole entry): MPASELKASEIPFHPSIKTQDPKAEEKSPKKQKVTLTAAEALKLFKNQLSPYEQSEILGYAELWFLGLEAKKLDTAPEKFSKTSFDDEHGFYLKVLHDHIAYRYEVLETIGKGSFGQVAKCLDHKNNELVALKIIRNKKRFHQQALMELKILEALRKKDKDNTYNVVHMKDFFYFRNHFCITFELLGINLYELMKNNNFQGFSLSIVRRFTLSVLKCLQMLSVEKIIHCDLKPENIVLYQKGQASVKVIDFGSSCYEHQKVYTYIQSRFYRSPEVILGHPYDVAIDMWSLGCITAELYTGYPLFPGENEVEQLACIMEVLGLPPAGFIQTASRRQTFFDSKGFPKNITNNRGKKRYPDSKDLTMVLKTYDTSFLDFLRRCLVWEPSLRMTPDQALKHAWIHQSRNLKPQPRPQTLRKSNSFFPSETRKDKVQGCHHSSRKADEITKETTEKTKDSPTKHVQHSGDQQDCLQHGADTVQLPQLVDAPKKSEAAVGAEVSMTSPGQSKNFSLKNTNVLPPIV

Maternal embryonic leucine zipper kinase, sequence (Q14680 whole entry): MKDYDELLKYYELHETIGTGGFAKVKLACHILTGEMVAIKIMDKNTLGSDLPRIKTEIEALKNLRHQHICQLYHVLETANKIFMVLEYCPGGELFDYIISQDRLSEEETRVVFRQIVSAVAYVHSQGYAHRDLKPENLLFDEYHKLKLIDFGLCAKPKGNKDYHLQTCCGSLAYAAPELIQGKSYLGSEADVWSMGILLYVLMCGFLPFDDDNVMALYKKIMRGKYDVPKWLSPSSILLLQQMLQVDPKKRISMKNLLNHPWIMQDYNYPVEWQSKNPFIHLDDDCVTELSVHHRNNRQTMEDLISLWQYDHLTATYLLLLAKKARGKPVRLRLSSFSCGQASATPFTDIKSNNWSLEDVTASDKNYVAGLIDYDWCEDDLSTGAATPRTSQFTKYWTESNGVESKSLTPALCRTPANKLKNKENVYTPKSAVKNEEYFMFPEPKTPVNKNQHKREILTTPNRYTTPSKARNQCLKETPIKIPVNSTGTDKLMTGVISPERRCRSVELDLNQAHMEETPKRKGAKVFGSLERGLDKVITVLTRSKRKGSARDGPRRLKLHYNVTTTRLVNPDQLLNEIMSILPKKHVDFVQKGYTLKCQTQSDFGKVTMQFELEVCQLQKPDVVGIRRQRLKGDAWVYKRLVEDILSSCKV
Vascular endothelial growth factor receptor 3, sequence (P35916 whole entry): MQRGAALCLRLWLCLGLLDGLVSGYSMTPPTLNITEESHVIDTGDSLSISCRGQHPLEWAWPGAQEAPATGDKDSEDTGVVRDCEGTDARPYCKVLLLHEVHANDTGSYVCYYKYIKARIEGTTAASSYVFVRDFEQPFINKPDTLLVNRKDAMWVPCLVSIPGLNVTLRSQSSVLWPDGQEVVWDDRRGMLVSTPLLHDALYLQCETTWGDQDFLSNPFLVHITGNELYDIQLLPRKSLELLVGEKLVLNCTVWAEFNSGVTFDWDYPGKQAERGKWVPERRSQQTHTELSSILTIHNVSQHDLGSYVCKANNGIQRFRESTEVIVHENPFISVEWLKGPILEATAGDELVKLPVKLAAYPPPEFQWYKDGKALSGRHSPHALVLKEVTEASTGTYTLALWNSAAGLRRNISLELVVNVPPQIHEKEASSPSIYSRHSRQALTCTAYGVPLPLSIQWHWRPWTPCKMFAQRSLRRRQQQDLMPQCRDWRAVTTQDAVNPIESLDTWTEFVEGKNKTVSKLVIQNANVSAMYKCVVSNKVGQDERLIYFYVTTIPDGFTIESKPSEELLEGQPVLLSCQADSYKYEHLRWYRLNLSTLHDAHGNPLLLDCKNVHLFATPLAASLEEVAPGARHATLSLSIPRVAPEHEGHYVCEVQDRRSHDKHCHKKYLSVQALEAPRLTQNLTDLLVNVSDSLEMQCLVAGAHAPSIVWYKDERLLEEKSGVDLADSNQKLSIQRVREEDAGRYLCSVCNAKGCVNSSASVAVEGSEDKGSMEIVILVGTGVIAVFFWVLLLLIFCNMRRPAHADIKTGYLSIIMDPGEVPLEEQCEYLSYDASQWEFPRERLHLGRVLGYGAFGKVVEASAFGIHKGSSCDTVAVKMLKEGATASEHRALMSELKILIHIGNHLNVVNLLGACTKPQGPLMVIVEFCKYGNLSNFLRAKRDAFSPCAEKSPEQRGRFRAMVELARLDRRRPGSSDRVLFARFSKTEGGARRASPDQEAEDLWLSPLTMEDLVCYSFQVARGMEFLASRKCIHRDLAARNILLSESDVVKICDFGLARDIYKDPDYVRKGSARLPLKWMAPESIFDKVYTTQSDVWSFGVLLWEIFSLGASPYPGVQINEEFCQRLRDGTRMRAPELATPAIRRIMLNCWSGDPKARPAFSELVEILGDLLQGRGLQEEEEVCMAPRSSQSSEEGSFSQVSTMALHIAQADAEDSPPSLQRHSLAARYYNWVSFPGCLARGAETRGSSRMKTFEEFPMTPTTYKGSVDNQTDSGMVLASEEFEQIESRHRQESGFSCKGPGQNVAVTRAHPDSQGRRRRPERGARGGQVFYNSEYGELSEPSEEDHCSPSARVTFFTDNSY
Serine/threonine-protein kinase Nek2, sequence (P51955 whole entry): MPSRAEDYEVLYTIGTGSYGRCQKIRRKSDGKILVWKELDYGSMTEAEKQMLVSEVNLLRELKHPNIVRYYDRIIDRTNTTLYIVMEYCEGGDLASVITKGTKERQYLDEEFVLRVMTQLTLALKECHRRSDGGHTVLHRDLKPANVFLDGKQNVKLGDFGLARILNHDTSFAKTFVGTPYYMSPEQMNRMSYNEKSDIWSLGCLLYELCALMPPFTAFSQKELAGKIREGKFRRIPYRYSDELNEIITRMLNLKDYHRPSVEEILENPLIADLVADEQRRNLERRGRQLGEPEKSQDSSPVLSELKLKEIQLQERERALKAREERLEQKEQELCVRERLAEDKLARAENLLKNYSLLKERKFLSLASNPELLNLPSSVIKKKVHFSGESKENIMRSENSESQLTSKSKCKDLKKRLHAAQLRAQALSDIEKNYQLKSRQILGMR
Serine/threonine-protein kinase pim-2, sequence (Q9P1W9 whole entry): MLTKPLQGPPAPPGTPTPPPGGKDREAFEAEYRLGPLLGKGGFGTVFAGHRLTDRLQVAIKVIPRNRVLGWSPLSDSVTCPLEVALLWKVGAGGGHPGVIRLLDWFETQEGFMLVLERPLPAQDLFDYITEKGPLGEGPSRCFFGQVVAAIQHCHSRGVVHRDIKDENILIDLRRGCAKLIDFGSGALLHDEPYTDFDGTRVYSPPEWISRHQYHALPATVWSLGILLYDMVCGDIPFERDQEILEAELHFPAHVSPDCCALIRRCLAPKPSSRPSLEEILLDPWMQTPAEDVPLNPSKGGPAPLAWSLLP
RAC-alpha serine/threonine-protein kinase, sequence (P31749 whole entry): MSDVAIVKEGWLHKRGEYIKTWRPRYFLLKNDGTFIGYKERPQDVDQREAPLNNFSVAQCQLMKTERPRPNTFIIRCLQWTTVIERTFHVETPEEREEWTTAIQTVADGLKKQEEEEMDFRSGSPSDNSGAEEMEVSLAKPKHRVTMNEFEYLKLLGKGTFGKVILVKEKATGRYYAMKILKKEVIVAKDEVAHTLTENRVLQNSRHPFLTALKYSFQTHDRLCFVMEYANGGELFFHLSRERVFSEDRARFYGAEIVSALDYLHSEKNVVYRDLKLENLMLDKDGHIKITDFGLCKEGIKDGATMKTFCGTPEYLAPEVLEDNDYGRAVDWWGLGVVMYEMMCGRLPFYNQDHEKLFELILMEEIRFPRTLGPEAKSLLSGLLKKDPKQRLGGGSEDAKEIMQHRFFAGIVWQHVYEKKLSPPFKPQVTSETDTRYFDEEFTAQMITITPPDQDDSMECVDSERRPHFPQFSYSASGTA
Serine/threonine-protein kinase D2, sequence (Q9BZL6 whole entry): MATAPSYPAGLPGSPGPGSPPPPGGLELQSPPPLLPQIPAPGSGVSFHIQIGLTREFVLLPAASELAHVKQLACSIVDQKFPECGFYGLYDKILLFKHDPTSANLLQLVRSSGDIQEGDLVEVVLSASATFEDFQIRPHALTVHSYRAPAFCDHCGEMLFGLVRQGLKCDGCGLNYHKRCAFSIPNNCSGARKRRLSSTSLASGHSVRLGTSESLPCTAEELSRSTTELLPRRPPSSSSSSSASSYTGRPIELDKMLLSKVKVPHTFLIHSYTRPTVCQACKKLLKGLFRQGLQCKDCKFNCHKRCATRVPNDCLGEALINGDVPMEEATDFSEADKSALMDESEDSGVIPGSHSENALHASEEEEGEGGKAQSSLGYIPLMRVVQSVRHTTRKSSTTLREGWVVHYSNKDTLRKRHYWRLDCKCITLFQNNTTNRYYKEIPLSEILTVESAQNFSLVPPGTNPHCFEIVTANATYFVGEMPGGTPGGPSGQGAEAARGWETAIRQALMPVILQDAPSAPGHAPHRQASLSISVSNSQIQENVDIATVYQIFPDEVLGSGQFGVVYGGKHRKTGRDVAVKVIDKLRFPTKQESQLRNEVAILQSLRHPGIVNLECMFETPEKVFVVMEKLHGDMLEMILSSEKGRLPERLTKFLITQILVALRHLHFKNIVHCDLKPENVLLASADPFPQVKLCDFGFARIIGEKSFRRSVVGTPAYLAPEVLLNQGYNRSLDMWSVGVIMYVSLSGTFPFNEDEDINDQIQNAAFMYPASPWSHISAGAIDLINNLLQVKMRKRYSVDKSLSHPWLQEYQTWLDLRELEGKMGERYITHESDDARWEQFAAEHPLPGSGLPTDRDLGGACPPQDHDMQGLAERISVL

concentration at 2555 h [1]: 139 µM
SMILES: FC(F)(F)c1ccc(CNc2ccc(Cc3c[nH]c4ncc(Cl)cc34)cn2)cn1 [PEXIDARTINIB]

SMILES: COc1ncc(F)cc1CNc1ccc(Cc2c[nH]c3ncc(C)cc23)c(F)n1 [PLX-5622]
Vd [2]: 1.2 L/kg
Activity (Mus musculus [3]): ~50%
IC50 [4]: > 1000 nM
IC50 [5]: > 1000 nM
Activity [6]: 89.887%
half-life [7]: 3.9 h
IC50 [8]: > 1000 nM
Activity [9]: 13.681 RPKM
Activity (Mus musculus [10]): 0
IC50 [11]: > 1000 nM
IC50 [12]: > 1000 nM
IC50 [13]: > 1000 nM
Activity [14]: 11.205 RPKM
IC50 (Ephrin type-A receptor 3): > 1000 nM
IC50 [15]: > 1000 nM
clearance [16]: 3 mL/min/kg
IC50 [17]: > 1000 nM
Activity [18]: 81.186%
IC50 [19]: > 1000 nM
IC50 [20]: > 1000 nM
Activity [21]: 0.13 RPKM
Activity [22]: 94.671%
Activity [23]: 0 RPKM
Activity (Mus musculus [24]): 9.039%
Activity [25]: 0.14 RPKM
IC50 [26]: > 1000 nM
